≈ marks a conversion by molar mass, not a printed value. Calls of active or inactive are those of the source. The calls are words filed in the database; no cut-off is given here.
Columns and labels:
[1] = tested on: Mycobacteroides abscessus; experiment: Antibacterial activity against non CF patient derived Mycobacterium abscessus subsp. abscessus isolate 2587 smooth variant after 3 to 5 days by two fold serial dilution method; type: functional
Method in brief: (§1)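 Broth microdilution in cation-adjusted Mueller−Hinton broth per CLSI; inoculum 5 × 10^6 CFU/mL of exponential-phase bacteria; two-fold serial dilutions, solvent-only wells as control; 30 °C for 3−5 days; MIC read visually and confirmed by absorbance at 560 nm; triplicate on three independent occasions.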

[2] = tested on: Mycobacteroides abscessus; experiment: Antibacterial activity against non CF patient derived Mycobacterium abscessus subsp. abscessus isolate 3022 rough variant after 3 to 5 days by two fold serial dilution method; type: functional; method in brief: as §1
[3] = Antibacterial activity against Mycobacterium abscessus subsp. bolletii isolate CIP108541 smooth variant after 3 to 5 days by two fold serial dilution method; type: functional; details: Mycobacteroides abscessus; method in brief: as §1
[4] = tested on: Mycobacteroides abscessus; experiment: Antibacterial activity against CF patient derived Mycobacterium abscessus subsp. abscessus isolate 2524 rough variant after 3 to 5 days by two fold serial dilution method; type: functional; method in brief: as §1
[5] = tested on: Mycobacteroides abscessus; experiment: Antibacterial activity against Mycobacterium abscessus CIP104536 smooth variant harboring pMV261 MAB_4508_A309P mutant at 0.5 to 1 ug/ml after 3 days; type: functional
Method in brief: (§2)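 M. abscessus overexpressing wild-type or A309P MAB_4508 from pMV261 plated on 7H10 agar with 10% OADC containing drug; plates incubated at 30 °C for 3 days before growth inspection.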

[6] = Antibacterial activity against CF patient derived Mycobacterium abscessus subsp. bolletii isolate 97 smooth variant after 3 to 5 days by two fold serial dilution method; type: functional; details: Mycobacteroides abscessus; method in brief: as §1
[7] = Antibacterial activity against CF patient derived Mycobacterium abscessus subsp. bolletii isolate 108 rough variant after 3 to 5 days by two fold serial dilution method; type: functional; details: Mycobacteroides abscessus; method in brief: as §1
[8] = tested on: Mycobacteroides abscessus; experiment: Antibacterial activity against CF patient derived Mycobacterium abscessus subsp. massiliense isolate 122 smooth variant after 3 to 5 days by two fold serial dilution method; type: functional; method in brief: as §1
[9] = tested on: Mycobacteroides abscessus; experiment: Antibacterial activity against Mycobacterium abscessus CIP104536 smooth variant assessed as reduction in viable colony forming unit at […] after 4 days by time-kill assay; type: functional
[10] = tested on: Mycobacteroides abscessus; experiment: Antibacterial activity against CF patient derived Mycobacterium abscessus subsp. massiliense isolate 111 smooth variant after 3 to 5 days by two fold serial dilution method; type: functional; method in brief: as §1
[11] = tested on: Mycobacteroides abscessus; experiment: Antibacterial activity against Mycobacterium abscessus CIP_PIPD1 harboring MAB_4508 g925c/A309P mutant after 3 to 5 days by two fold serial dilution method; type: functional; method in brief: as §1
[12] = Antibacterial activity against non CF patient derived Mycobacterium abscessus subsp. bolletii isolate 17 smooth variant after 3 to 5 days by two fold serial dilution method; type: functional; details: Mycobacteroides abscessus; method in brief: as §1
[13] = Antibacterial activity against CF patient derived Mycobacterium abscessus subsp. bolletii isolate 112 rough variant after 3 to 5 days by two fold serial dilution method; type: functional; details: Mycobacteroides abscessus; method in brief: as §1
[14] = tested on: Mycobacteroides abscessus; experiment: Antibacterial activity against CF patient derived Mycobacterium abscessus subsp. abscessus smooth variant after 3 to 5 days by two fold serial dilution method; type: functional; method in brief: as §1
[15] = Selectivity index, ratio of IC50 for African green monkey Vero cells to MIC for Mycobacterium abscessus CIP104536; type: toxicity; details: read-out: Selectivity Index
[16] = tested on: Mycobacteroides abscessus; experiment: Antibacterial activity against CF patient derived Mycobacterium abscessus subsp. massiliense isolate 210 rough variant after 3 to 5 days by two fold serial dilution method; type: functional; method in brief: as §1
[17] = tested on: Mycobacteroides abscessus; experiment: Antibacterial activity against CF patient derived Mycobacterium abscessus subsp. abscessus isolate 2648 rough variant after 3 to 5 days by two fold serial dilution method; type: functional; method in brief: as §1
[18] = Antibacterial activity against CF patient derived Mycobacterium abscessus subsp. bolletii isolate 114 smooth variant after 3 to 5 days by two fold serial dilution method; type: functional; details: Mycobacteroides abscessus; method in brief: as §1
[19] = tested on: Mycobacteroides abscessus; experiment: Antibacterial activity against Addison's disease patient derived Mycobacterium abscessus subsp. massiliense isolate CIP108297 smooth variant after 3 to 5 days by two fold serial dilution method; type: functional; method in brief: as §1
[20] = tested on: Mycobacterium tuberculosis; experiment: Inhibition of C-terminal His-tagged Mycobacterium tuberculosis Ag85C expressed in Escherichia coli C41 (DE3) at 2.5 to 50 uM after 1 hr by resorufin butyrate-based fluorescence assay
Method in brief: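 Purified Ag85C mycolyltransferase activity measured with the fluorescent probe resorufin butyrate; compounds tested at 2.5 to 50 μM.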

[21] = tested on: Mycobacteroides abscessus; experiment: Antibacterial activity against CF patient derived Mycobacterium abscessus subsp. abscessus isolate 3321 smooth variant after 3 to 5 days by two fold serial dilution method; type: functional; method in brief: as §1
[22] = tested on: Mycobacteroides abscessus; experiment: Antibacterial activity against CF patient derived Mycobacterium abscessus subsp. massiliense isolate 212 smooth variant after 3 to 5 days by two fold serial dilution method; type: functional; method in brief: as §1
[23] = tested on: Mycobacteroides abscessus; experiment: Antibacterial activity against CF patient derived Mycobacterium abscessus subsp. massiliense isolate 140 smooth variant after 3 to 5 days by two fold serial dilution method; type: functional; method in brief: as §1
[24] = Antibacterial activity against CF patient derived Mycobacterium abscessus subsp. bolletii isolate 116 smooth variant after 3 to 5 days by two fold serial dilution method; type: functional; details: Mycobacteroides abscessus; method in brief: as §1
[25] = tested on: Mycobacteroides abscessus; experiment: Antibacterial activity against CF patient derived Mycobacterium abscessus subsp. abscessus isolate 2069 smooth variant after 3 to 5 days by two fold serial dilution method; type: functional; method in brief: as §1
[26] = Selectivity index, ratio of IC50 for African green monkey Vero cells to MIC=<90 for Mycobacterium tuberculosis; type: toxicity; details: read-out: Selectivity Index
[27] = tested on: Mycobacteroides abscessus; experiment: Antibacterial activity against CF patient derived Mycobacterium abscessus subsp. abscessus rough variant after 3 to 5 days by two fold serial dilution method; type: functional; method in brief: as §1
[28] = tested on: Mycobacteroides abscessus; experiment: Inhibition of MmpL3 in Mycobacterium abscessus CIP104536 smooth variant assessed as reduction in trehalose dimycolate synthesis up to 6.2 ug/ml preincubated for 1 hr followed by [14C]acetic acid addition measured after 2 hrs by TLC based autoradiography analysis
Method in brief: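 Exponential cultures in 7H9 with OADC exposed to increasing drug concentrations for 1 h at 37 °C with agitation, then labelled with 1 μCi/mL [14C]acetate (56 mCi/mmol) for 2 h; apolar lipids (TMM, TDM) run on TLC in chloroform/methanol/water 40:8:1; MAME and arabinogalactan-bound mycolates in petroleum ether/acetone 95:5; autoradiography.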

[29] = tested on: Mycobacteroides abscessus; experiment: Antibacterial activity against CF patient derived Mycobacterium abscessus subsp. massiliense isolate 185 smooth variant after 3 to 5 days by two fold serial dilution method; type: functional; method in brief: as §1
[30] = tested on: Mycobacteroides abscessus; experiment: Antibacterial activity against Mycobacterium abscessus CIP104536 after 3 to 5 days by two fold serial dilution method; type: functional
Method in brief: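 Broth microdilution per CLSI in cation-adjusted Mueller–Hinton broth; exponential-phase inoculum 5 × 10^6 CFU/mL; two-fold serial dilutions from highest concentration, solvent wells as control; 30 °C for 3−5 days; MIC read visually and confirmed by absorbance at 560 nm; triplicate on three independent occasions.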

[31] = tested on: Mycobacteroides abscessus; experiment: Antibacterial activity against non CF patient derived Mycobacterium abscessus subsp. abscessus isolate CIP104536 rough variant after 3 to 5 days by two fold serial dilution method; type: functional; method in brief: as §1
Vero = experiment: Cytotoxicity against African green monkey Vero cells; type: cell-based; details: Chlorocebus sabaeus
[32] = tested on: Mycobacteroides abscessus; experiment: Antibacterial activity against Addison's disease patient derived Mycobacterium abscessus subsp. massiliense isolate CIP108297 rough variant after 3 to 5 days by two fold serial dilution method; type: functional; method in brief: as §1
[33] = tested on: Mycobacteroides abscessus; experiment: Antibacterial activity against CF patient derived Mycobacterium abscessus subsp. abscessus isolate 1298 smooth variant after 3 to 5 days by two fold serial dilution method; type: functional; method in brief: as §1
[34] = tested on: Mycobacteroides abscessus; experiment: Antibacterial activity against non CF patient derived Mycobacterium abscessus subsp. abscessus isolate CIP104536 smooth variant after 3 to 5 days by two fold serial dilution method; type: functional; method in brief: as §1
[35] = tested on: Mycobacteroides abscessus; experiment: Antibacterial activity against CF patient derived Mycobacterium abscessus subsp. massiliense isolate 107 smooth variant after 3 to 5 days by two fold serial dilution method; type: functional; method in brief: as §1
[36] = tested on: Mycobacteroides abscessus; experiment: Antibacterial activity against CF patient derived Mycobacterium abscessus subsp. massiliense isolate 120 smooth variant after 3 to 5 days by two fold serial dilution method; type: functional; method in brief: as §1
[37] = tested on: Mycobacteroides abscessus; experiment: Antibacterial activity against CF patient derived Mycobacterium abscessus subsp. massiliense isolate 100 smooth variant after 3 to 5 days by two fold serial dilution method; type: functional; method in brief: as §1
[38] = tested on: Mycobacterium tuberculosis; experiment: Antibacterial activity against Mycobacterium tuberculosis by AlamarBlue assay; type: functional
[39] = tested on: Mycobacteroides abscessus; experiment: Antibacterial activity against Mycobacterium abscessus CIP104536 smooth variant harboring pMV261 MAB_4508 wild type at 0.5 to 1 ug/ml after 3 days; type: functional; method in brief: as §2
[40] = tested on: Mycobacteroides abscessus; experiment: Antibacterial activity against Mycobacterium abscessus CIP_OK4-10 harboring MAB_4508 g925c/A309P mutant after 3 to 5 days by two fold serial dilution method; type: functional; method in brief: as §1
[41] = Antibacterial activity against non CF patient derived Mycobacterium abscessus subsp. bolletii isolate 19 rough variant after 3 to 5 days by two fold serial dilution method; type: functional; details: Mycobacteroides abscessus; method in brief: as §1
[42] = tested on: Mycobacteroides abscessus; experiment: Antibacterial activity against Mycobacterium abscessus CIP104536 smooth variant infected in PMA activated THP-1 macrophages assessed as reduction in viable colony forming unit at 96 ug/ml measured upto 4 days post treatment by fluorescence microscopic method; type: functional
Method in brief: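 THP-1 cells in RPMI with 10% FBS, differentiated with 20 ng/mL PMA for 48 h at 37 °C; infected at MOI 1:2 for 2 h under 5% CO2; washed, 200 μg/mL amikacin for 1 h, washed; drug medium renewed daily; lysed in 1% Triton X100 at 0, 48, 96 h and plated for CFU; triplicates, two independent experiments.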

[43] = tested on: Mycobacteroides abscessus; experiment: Antibacterial activity against Mycobacterium abscessus CIP104536 smooth variant expressing tdTomato infected in PMA activated THP-1 macrophages assessed as protection against […] infection after 4 days post treatment by microscopic method; type: functional
Method in brief: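 THP-1 macrophages, PMA-differentiated, infected with tdTomato-expressing M. abscessus, amikacin-treated and drug-exposed as in the CFU assay; at 96 h, bacteria-containing macrophages counted under fluorescence microscopy (4297 total cells) to give percentage of infected cells.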

[44] = tested on: Mycobacteroides abscessus; experiment: Antibacterial activity against Mycobacterium abscessus CIP104536 smooth variant assessed as reduction in viable colony forming unit at 8 ug/ml after 4 days by time-kill assay; type: functional
Method in brief: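 Set up as microdilution MIC plates in cation-adjusted Mueller−Hinton broth with smooth CIP 104536; serial dilutions plated after 0, 24, 48, 72 and 96 h of drug exposure; CFU counted after 4 days at 30 °C; mean of triplicate log10 values, representative of three independent experiments.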

O=C(NC1CCCCCC1)c1cc2ccc(Br)cc2[nH]1
MIC [1]: 0.25 µg/mL (≈ 0.746 µM)
MIC [2]: 0.125 µg/mL (≈ 0.373 µM)
MIC [3]: 0.125 µg/mL (≈ 0.373 µM)
MIC [4]: 0.125 µg/mL (≈ 0.373 µM)
Activity [5]: inactive
MIC [6]: 0.25 µg/mL (≈ 0.746 µM)
MIC [7]: 0.5 µg/mL (≈ 1.49 µM)
MIC [8]: 0.125 µg/mL (≈ 0.373 µM)
Activity [9]: Active
MIC [10]: 0.125 µg/mL (≈ 0.373 µM)
MIC [11]: 32 µg/mL (≈ 95.5 µM)
MIC [12]: 0.125 µg/mL (≈ 0.373 µM)
MIC [13]: 0.0625 µg/mL (≈ 0.186 µM)
MIC [14]: 0.125 µg/mL (≈ 0.373 µM)
selectivity ratio [15]: ≥ 512
MIC [16]: 0.125 µg/mL (≈ 0.373 µM)
MIC [17]: 0.125 µg/mL (≈ 0.373 µM)
MIC [18]: 0.125 µg/mL (≈ 0.373 µM)
MIC [19]: 0.25 µg/mL (≈ 0.746 µM)
inhibition [20]: inactive
MIC [21]: 0.125 µg/mL (≈ 0.373 µM)
MIC [22]: 0.125 µg/mL (≈ 0.373 µM)
MIC [23]: 0.125 µg/mL (≈ 0.373 µM)
MIC [24]: 1 µg/mL (≈ 2.98 µM)
MIC [25]: 0.125 µg/mL (≈ 0.373 µM)
selectivity ratio [26]: ≥ 2050
MIC [27]: 0.125 µg/mL (≈ 0.373 µM)
inhibition [28]: Dose-dependent effect
MIC [29]: 0.125 µg/mL (≈ 0.373 µM)
MIC [30]: 0.125 µg/mL (≈ 0.373 µM)
MIC [31]: 0.0625 µg/mL (≈ 0.186 µM)
IC50 (Vero): ≥ 64 µg/mL
MIC [32]: 0.125 µg/mL (≈ 0.373 µM)
MIC [33]: 0.125 µg/mL (≈ 0.373 µM)
MIC [34]: 0.125 µg/mL (≈ 0.373 µM)
MIC [35]: 0.25 µg/mL (≈ 0.746 µM)
MIC [36]: 0.125 µg/mL (≈ 0.373 µM)
MIC [37]: 0.125 µg/mL (≈ 0.373 µM)
MIC=<90 [38]: 0.0313 µg/mL (≈ 0.0934 µM)
Activity [39]: Active
MIC [40]: 32 µg/mL (≈ 95.5 µM)
MIC [41]: 0.125 µg/mL (≈ 0.373 µM)

C[C@@H](O)[C@H]1C(=O)N2C(C(=O)O)=C(SCCNC=N)C[C@H]12
Activity [42]: Active
Activity [43]: Active
Activity [44]: Active

— ChEMBL document CHEMBL4014347, “Targeting Mycolic Acid Transport by Indole-2-carboxamides for the Treatment of Mycobacterium abscessus Infections” (J Med Chem, 2017)
